This is an account of results in publication PMC9279720 (Acta Pharmaceutica Sinica. B, 2021).

Molecules are shown by their SMILES.

Data set [1] is described as follows: Cell viability assay. The data set is classed as cell-based. As to conditions: human, HFF cells (no virus).
Data set [2] relates to HCMV ADCREGFP
In words: HCMV replication assay. The data set is classed as cell-based, Human cytomegalovirus (HCMV). The note with it: for SI (selectivity index, CC50/EC50): CC50 (HFF) / EC50 (HCMV); for Antiviral activity/potency in words: concentrations up to 50 μmol/L.

Data set [3] deals with T1, pUL89-C (Human cytomegalovirus, UniProt P16732).
T1 sequence (P16732 418-674 limits assumed): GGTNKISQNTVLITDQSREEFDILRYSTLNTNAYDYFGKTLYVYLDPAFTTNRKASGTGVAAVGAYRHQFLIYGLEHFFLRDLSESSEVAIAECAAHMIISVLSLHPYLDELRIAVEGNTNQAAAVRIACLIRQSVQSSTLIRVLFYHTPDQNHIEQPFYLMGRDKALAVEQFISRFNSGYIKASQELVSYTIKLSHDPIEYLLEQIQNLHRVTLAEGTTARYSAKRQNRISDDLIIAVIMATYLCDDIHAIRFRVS
Kind of data set: In vitro pUL89-C endonuclease assay. The note with it: read-out: Endonuclease inhibition (%) at 20 μmol/L. The class given is biochemical, HCMV.

Data set [4] concerns HFF cells. In words: Cell viability assay. The data set is classed as cell-based. As to conditions: for Cytotoxicity in words: HFFs.
Data set [5] has as its system HCMV ADCREGFP
In words: Time of addition assay. The data set is classed as cell-based, Human cytomegalovirus (HCMV). As to conditions: 5 × EC50, added at indicated times post infection. The gist of the method:
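HFFs seeded at 1.75 × 10^4 cells/well, grown 24 h in DMEM/10% FBS/1% P/S, then inoculated at MOI 0.01. Cells were held in DMEM with 5% FBS, 1% P/S and 0.5% DMSO until compound was added. GFP intensity was read after lysis; triplicate-well means were normalized to DMSO.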

A short description of data set [6]: Parallel artificial membrane permeability assay. The data set is classed as in vitro ADME. The note with it: for Papp at 5 h, 2 μmol/L: PAMPA. The gist of the method: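 Pre-coated lipid PAMPA plate system. Donor wells held test compound at 2 μmol/L in DPBS; acceptor wells held blank DPBS. Incubated 5 h at 25 °C without agitation. Donor and acceptor concentrations measured by LC/MS/MS. Pe calculated from an equilibrium-concentration equation (filter area 0.3 cm2). Compounds classed as high or low permeability at a cutoff of 1.5 × 10−6 cm/s.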

The nature of data set [7]: Microsomal stability assay, mouse liver microsomes. The data set is classed as in vitro ADME. As to conditions: CD-1, mouse, pH 7.4. The gist of the method: (§1)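 Test compound (1 μmol/L final) incubated at 37 °C with liver microsomes (human or CD-1 mouse; 0.5 mg/mL protein) and 1 mmol/L MgCl2 in 0.1 mol/L potassium phosphate, pH 7.4. Reaction started with NADPH (1 mmol/L final); a no-NADPH control and a verapamil positive control were run alongside. Samples taken up to 60 min and quenched in acetonitrile/0.1% formic acid. Half-life determined by LC/MS/MS.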

A short description of data set [8]: Plasma stability assay, human plasma. The class given is in vitro ADME. As to conditions: for half-life at 1 μmol/L: human, plasma, pH 7.4; for Plasma stability in words: species not told apart in the sentence (human and mouse in Table 3). In a few lines:
(§2)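 Test compound (1 μmol/L final) incubated at 37 °C in human or CD-1 mouse plasma diluted to 80% with 0.1 mol/L potassium phosphate, pH 7.4. Aliquots taken at time points up to […], quenched with acetonitrile/0.1% formic acid and centrifuged at 4 °C. Percent remaining and half-life determined by LC/MS/MS.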

The nature of data set [9]: Plasma stability assay, mouse plasma. The data set is classed as in vitro ADME, mouse (CD-1). As to conditions: CD-1, mouse, pH 7.4. In a few lines: as §2
For data set [10], the system named is HCMV ADCREGFP
Kind of data set: Compound withdrawal assay. The class given is cell-based, Human cytomegalovirus (HCMV). As to conditions: 5 × EC50, removed at indicated times, read at 168 h. In a few lines: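 HFFs in DMEM/5% FBS, inoculated with the virus at MOI 0.01 for 2 h before compound or 0.5% DMSO was added. At each withdrawal time, wells were washed twice in PBS and refed with 0.5% DMSO medium. Cells were lysed in Tris/DTT/Triton buffer and GFP read at ex/em 495/515 nm. Triplicate-well means.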

Data set [11] is described as follows: Microsomal stability assay, human liver microsomes. The class given is in vitro ADME. The note with it: for half-life at 1 μmol/L: human, liver microsomes, pH 7.4; for Microsomal stability in words: species not told apart in the sentence (human and mouse in Table 3). In a few lines:
as §1

Consider `Nc1nc(O)c2ncn(COC(CO)CO)c2n1` [Compound 1, ganciclovir, reference compound], for which, in data set [1], the CC50 at 168 h was > 50 µM. Besides, in data set [2], the “SI (selectivity index, CC50/EC50)” value is recorded as >50.
Consider `O=C(NCc1ccc(F)cc1)c1cn(Cc2ccc(F)cc2)cc(O)c1=O` [Compound 8b], for which, in [3], the inhibition at 20 µM stood at 7%. The same compound yielded a CC50 at 168 h in data set [1] of 6.4 ± 3.7 µM. In addition, in data set [2], the “SI (selectivity index, CC50/EC50)” value is listed as 8.2.
The like results for `O=C(NCc1ccccc1)c1cn(Cc2ccc(F)cc2)cc(O)c1=O` [Compound 8d] were, in that order, 9%, 7.1 ± 6.4 µM and 4.7.
The like results for `O=C(NCc1ccccc1F)c1cn(Cc2ccc(F)cc2)cc(O)c1=O` [Compound 8e] were, in that order, 6%, 5.8 ± 2.1 µM and 3.6.
As to `O=C(NCc1cccc(F)c1)c1cn(Cc2ccc(F)cc2)cc(O)c1=O` [Compound 8f], the inhibition at 20 µM in [3] is 7%. The same compound had a CC50 at 168 h in data set [1] of 3.9 ± 1.8 µM. The “SI (selectivity index, CC50/EC50)” value in data set [2] stood at 4.0.
Turning to `O=C(NCc1ccc(Cl)cc1F)c1cn(Cc2ccc(F)cc2)cc(O)c1=O` [Compound 8k], in data set [3], the inhibition at 20 µM amounted to 14%. The same compound had a CC50 at 168 h in data set [1] of 2.4 ± 0.07 µM. Also, the “SI (selectivity index, CC50/EC50)” value in data set [2] stood at 4.4.
The matching figures for `O=C(NCc1ccc(F)c(Cl)c1)c1cn(Cc2ccc(F)cc2)cc(O)c1=O` [Compound 8n]: 5%, 3.9 ± 2.3 µM and 6.3.
Regarding `O=C(NCc1c(F)cccc1Cl)c1cn(Cc2ccc(F)cc2)cc(O)c1=O` [Compound 8p], the inhibition at 20 µM in data set [3] stood at 5%. Besides, the Cytotoxicity in words entry in [4] is “cytostatic but not a cytotoxic effect”. For the same compound, in [4] (across all compound concentrations 0.2–50 μmol/L), the “Metabolic activity compared to DMSO (MTS assay)” value is on record as “approximately 50%”. Besides, in data set [1], the viability at 168 h, 50 μmol/L is ~50%.
`O=C(NCc1ccc(Br)cc1F)c1cn(Cc2ccc(F)cc2)cc(O)c1=O` [Compound 8q]: the inhibition at 20 µM in [3] was 9%. Further, in data set [1], the CC50 at 168 h is > 25 µM. Further, the “SI (selectivity index, CC50/EC50)” value in [2] is on record as >41.
`N#Cc1ccc(CNC(=O)c2cn(Cc3ccc(F)cc3)cc(O)c2=O)c(F)c1` [Compound 8r]: the inhibition at 20 µM in [3] came to 5%. Moreover, in data set [1], the 50% cytotoxic concentration (CC50) at 168 h is > 50 µM. Moreover, the “SI (selectivity index, CC50/EC50)” value in data set [2] is >42.
In the case of `Cc1cc(CNC(=O)c2cn(Cc3ccc(F)cc3)cc(O)c2=O)ccc1F` [Compound 8s], the inhibition at 20 µM in [3] came to 6%. Moreover, the CC50 at 168 h in data set [1] came out at 10 ± 5.4 µM. Also, the “SI (selectivity index, CC50/EC50)” value in data set [2] came to 10.
The matching figures for `O=C(NCc1ccc(C(F)(F)F)cc1F)c1cn(Cc2ccc(F)cc2)cc(O)c1=O` [Compound 8u]: 3%, > 25 µM and >46.
The matching figures for `O=C(NCc1cc(F)c(F)cc1F)c1cn(Cc2ccc(F)cc2)cc(O)c1=O` [Compound 8v]: 5%, 5.7 ± 2 µM and 8.1.
Turning to `O=C(Nc1ccc(F)cc1)c1cn(Cc2ccc(F)cc2)cc(O)c1=O` [Compound 9b], in data set [3], the inhibition at 20 µM came out at 9%. Moreover, the CC50 at 168 h in data set [1] is 5.6 ± 1.3 µM. The “SI (selectivity index, CC50/EC50)” value in data set [2] was determined as 6.4.
On to `CC1(C)OB(c2ccc(NC(=O)c3cn(Cc4ccc(F)cc4)cc(O)c3=O)cc2)OC1(C)C` [Compound 9c], for which, in data set [3], the inhibition at 20 µM was 7%. In addition, the Cytotoxicity in words entry in data set [4] is recorded as “no cytotoxicity”. Also, in [1], the CC50 at 168 h is > 50 µM. Moreover, in [2], the “SI (selectivity index, CC50/EC50)” value is given as >17 and the “Antiviral activity/potency in words” value is reported as “decreased potency”.
Regarding `CC(NC(=O)c1cn(Cc2ccc(F)cc2)cc(O)c1=O)c1ccc(F)cc1F` (centres unmarked) [Compound 10], in [3], the inhibition at 20 µM amounted to 5%. Besides, the CC50 at 168 h in data set [1] is > 50 µM. Besides, the “SI (selectivity index, CC50/EC50)” value in data set [2] is recorded as >94.
The like results for `CN(Cc1ccc(F)cc1F)C(=O)c1cn(Cc2ccc(F)cc2)cc(O)c1=O` [Compound 11] were, in that order, 6%, 12 ± 4.9 µM and 8.6.
As for `O=C(NCCc1ccc(F)cc1F)c1cn(Cc2ccc(F)cc2)cc(O)c1=O` [Compound 12], the inhibition at 20 µM in [3] stood at 10%. The “Time of addition, result in words” value in data set [5] was “inhibit viral replication at a stage between when GCV and LTV are active”. The CC50 at 168 h in [1] is > 50 µM. Further, in data set [6], the PAMPA permeability class result was “high permeability” and the Papp at 5 h, 2 μmol/L was determined as 4.5 ± 0.9 ×10⁻⁶ cm/s. In data set [7], the half-life at 1 μmol/L was found to be 0.433 ± 0.0167 h. Besides, in [8], the half-life at 1 μmol/L was > 24 h and the “Plasma stability in words” value is given as “excellent”. Besides, the half-life at 1 μmol/L in data set [9] is > 24 h. Moreover, the “Compound withdrawal, result in words” value in data set [10] is “inhibit a step in viral replication between LTV and GCV”. Moreover, in data set [11], the half-life at 1 μmol/L was 0.668 ± 0.03 h and the “Microsomal stability in words” value is “good”. Further, the “SI (selectivity index, CC50/EC50)” value in data set [2] was >116.
Consider `O=C(NCc1ccc(F)cc1F)c1cn(Cc2ccccc2)cc(O)c1=O` [Compound 13], for which the inhibition at 20 µM in data set [3] was found to be 6%. Further, the “Time of addition, result in words” value in [5] is given as “active similar to, or possibly later than, LTV”. Further, the CC50 at 168 h in [1] is > 50 µM. Besides, the PAMPA permeability class result in data set [6] is “high permeability”. The same compound displayed a Papp at 5 h, 2 μmol/L in data set [6] of 9.1 ± 1.1 ×10⁻⁶ cm/s. In addition, the half-life at 1 μmol/L is 0.895 ± 0.00667 h in data set [7], > 24 h in data set [8], > 24 h in data set [9] and 1.7 ± 0.197 h in [11]. Moreover, the “Plasma stability in words” value in data set [8] was “excellent”. For the same compound, in [10], the “Compound withdrawal, result in words” value was “viral replication recovered similarly to GCV”. The “Microsomal stability in words” value in data set [11] is “good”. The “SI (selectivity index, CC50/EC50)” value in [2] is on record as >50.
In the case of `O=C(NCc1ccc(F)cc1F)c1cn(C2CC2)cc(O)c1=O` [Compound 14], in [3], the inhibition at 20 µM was 7%. The CC50 at 168 h in data set [1] is > 25 µM. The “SI (selectivity index, CC50/EC50)” value in [2] is recorded as >5.2.
For the compound `O=C(NCc1ccc(F)cc1F)c1c[nH]cc(O)c1=O` [Compound 15], the inhibition at 20 µM in data set [3] came out at 7%. In addition, the cytotoxic concentration (CC50) at 168 h in data set [1] is > 50 µM. The “SI (selectivity index, CC50/EC50)” value in data set [2] is given as >6.3.
The like results for `O=C(NCc1ccc(F)cc1F)c1cn(Cc2ccc(F)cc2)ccc1=O` [Compound 17] were, in that order, 5%, > 50 µM and >7.6.
Regarding `CCOC(=O)c1cn(Cc2ccc(F)cc2)ccc1=O` [Compound 42], in data set [3], the inhibition at 20 µM is 7%. Further, in [1], the CC50 at 168 h was > 50 µM. In data set [2], the “Antiviral activity/potency in words” value is recorded as “no antiviral activity”.
Turning to `COc1cccc(N2CCN(C3=Nc4c(F)cccc4[C@H](CC(=O)O)N3c3cc(C(F)(F)F)ccc3OC)CC2)c1` [LTV, letermovir, reference compound], the “Compound withdrawal, result in words” value in data set [10] is on record as “the viral infection rebounded quickly compared to GCV”.
